Laboratory results as given in ChEMBL document CHEMBL2057093, “New oxirane derivatives of 1,4-naphthoquinones and their evaluation against T. cruzi epimastigote forms” (Bioorg Med Chem, 2012).

Legend:
Trypanosoma cruzi [1] = assay: Antitrypanosomal activity against Trypanosoma cruzi Y epimastigotes assessed as cell death at 50 uM after 72 hrs by propidium iodide staining-based flow cytometric analysis; assay type: functional
Summary of the method: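 T. cruzi Y epimastigotes at 5 × 10^5 cells/mL exposed to compound at 50 µM for 72 h. Cells then centrifuged (1500 g), washed in PBS and stained with 30 µg/mL propidium iodide for 15 min. Flow cytometry acquired 10,000 events in the epimastigote gate, and PI-positive cells were counted as dead. Mean and SD from at least two independent experiments in duplicate.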

Trypanosoma cruzi [2] = assay: Antitrypanosomal activity against Trypanosoma cruzi Y epimastigotes after 72 hrs by Neubauer counter-based microscopic analysis; assay type: functional, organism-based
Summary of the method: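 T. cruzi Y epimastigotes (10^6 cells/mL) grown in BHI medium with 10% fetal bovine serum at 28 °C and exposed to compounds from 5 mM DMSO stocks for 72 h. Parasites counted directly in a Neubauer chamber by light microscopy. Untreated and 1% DMSO (v/v) cultures served as negative controls. IC50 (50% growth inhibition) computed by Probit analysis.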

[3] = Cytotoxicity against african green monkey Vero cells after 72 hrs by spectrophotometric analysis; assay type: cell-based; conditions: chlorocebus sabaeus
Summary of the method: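 VERO kidney fibroblasts kept in DMEM with 5% fetal bovine serum and HEPES. Seeded at 10^5 cells/well and allowed to adhere 24 h at 37 °C, then exposed to compounds for 72 h. Cells were PBS-washed, fixed in 0.2% formaldehyde, stained 1 h with 0.2% Coomassie Brilliant Blue R-250, and eluted with 1% SDS. Absorbance read at 595 nm. CC50 by Probit from triplicate runs.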

SMILES	Activity (Trypanosoma cruzi [1]) [%]	IC50 (Trypanosoma cruzi [2]) [µM]	CC50 at 72 h [3] [µM]
CC1(C)CCC23CC2(O1)C(=O)c1ccccc1C3=O (stereo not given)	3.1	60.9	66
CC1(C)CCC2=C(O1)C(=O)C1=C(CCCC1)C2=O	84.2	16.3	11.7
CC1(C)CCC2=C(O1)C1(CO1)C1=C(CCCC1)C2=O (stereo not given)	17.9	16.4	58.1
COC1=CC(=O)c2ccccc2C12CO2 (stereo not given)	74.2	1.13	44
C=CCOC1=CC(=O)c2ccccc2C1=O	86.3	0.02	< 1
C=CCOC1=CC(=O)c2ccccc2C12CO2 (stereo not given)	84.5	0.2	< 1
O=C1C(Cl)=C(Cl)C2(CO2)c2ccccc21 (stereo not given)	84.7	9.48	19
CC1(C)CCC2=C(O1)C1(CO1)c1ccccc1C2=O (stereo not given)	85.6	0.05	> 50
CC1(C)CC2=C(O1)C1(CO1)c1ccccc1C2=O (stereo not given)	88.5	19.3	19
CC1(C)CC2=C(O1)C(=O)c1ccccc1C2=O	91.4	8.8	2.7
COC1=CC(=O)c2ccccc2C1=O [2-Methoxy-1,4-naphthoquinone]	82.3	3.19	13
CC1(C)CCC2=C(O1)C(=O)c1ccccc1C2=O [ALPHA-LAPACHONE]	82.7	3.19	1.2
O=C(Cn1ccnc1[N+](=O)[O-])NCc1ccccc1 [BENZNIDAZOLE]	26.8	11.5	48
O=C1C(Cl)=C(Cl)C(=O)c2ccccc21 [Dichlon]	84.3	0.09	6.3
CC1(C)CCC2=C(O1)c1ccccc1C(=O)C2=O [LAPACHONE]	91.3	< 3.1	< 3.1
